Screening results (PubChem BioAssay)
A selection: hits, their analogues and other compounds. The true share with any hit is near 2.1%.
MLLE-PAM2 inh – inhibitors of microRNA-mediated deadenylation, human PABP1 MLLE binding. P11940. GST-MLLE / FITC-PAM2 fluorescence polarization. inhibition, % at 20 µM. 360,000 tested, 0.36% active; in the data active means inhibition above about 35%, passing the limit was not always enough;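 further: plate controls were DMSO wells with GST-MLLE for no effect and wells lacking GST-MLLE protein for full effect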
Target sequence (P11940 whole entry, looked up): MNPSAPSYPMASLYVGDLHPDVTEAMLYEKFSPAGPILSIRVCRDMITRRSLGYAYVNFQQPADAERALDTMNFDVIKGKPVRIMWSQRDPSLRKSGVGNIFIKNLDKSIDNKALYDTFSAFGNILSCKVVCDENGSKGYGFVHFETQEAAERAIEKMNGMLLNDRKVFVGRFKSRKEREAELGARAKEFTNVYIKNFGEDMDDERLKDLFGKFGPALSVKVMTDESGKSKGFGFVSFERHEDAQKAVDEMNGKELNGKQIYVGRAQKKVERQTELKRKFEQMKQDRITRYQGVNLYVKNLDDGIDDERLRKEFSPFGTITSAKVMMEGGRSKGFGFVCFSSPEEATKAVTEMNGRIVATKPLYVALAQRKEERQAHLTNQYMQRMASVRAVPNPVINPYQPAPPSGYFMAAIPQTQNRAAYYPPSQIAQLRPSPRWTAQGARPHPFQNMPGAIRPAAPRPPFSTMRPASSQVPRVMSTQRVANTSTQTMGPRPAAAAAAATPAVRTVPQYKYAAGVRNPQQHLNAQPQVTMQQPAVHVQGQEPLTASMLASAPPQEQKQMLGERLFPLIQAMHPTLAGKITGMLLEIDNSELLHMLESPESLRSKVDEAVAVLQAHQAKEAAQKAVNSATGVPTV
ZTA counter – ZTA (EBV) inhibition in EBNA-1 counter-screen; ZTA-DNA binding, fluorescence polarization; inhibition, % at 11 µM; 320,000 tested, 0.15% active; AID 2234; in the data active means inhibition above about 33%
eIF4H FP inh – inhibitors of RNA binding by human eIF4H. inhibition, % at 35 µM. Q15056. 290,000 tested, 0.94% active. eIF4H fluorescence polarization binding assay;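 further: calls also rest on retests at 20 µM and on dose response follow-up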
EBNA-1 inh – blocks EBNA-1 binding to DNA. EBNA-1 DNA binding, fluorescence polarization. inhibition, % at 14.8 µM. 300,000 tested, 0.34% active; in the data active means inhibition above about 28%
PABP polyA inh – PABP-poly(A) binding inhibition; PABP-poly(A) RNA binding, fluorescence polarization; inhibition, % at 35 µM; 290,000 tested, 1% active;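 further: calls also rest on retests at 20 µM and on dose response follow-up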
NS3 helicase inh – HCV NS3 helicase inhibition. AID 1800. 290,000 tested, 0.56% active. NS3 helicase DNA unwinding, Cy5 molecular beacon fluorescence. inhibition, % at 10.9 µM;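 active means inhibition above the mean of all tested compounds plus 3 SD, set per campaign, cut at about 35% in these data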;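 further: 0% = DMSO wells and 100% = thioflavine S control wells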
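assay system = NS3 helicase fragment of HCV | buffer or medium = MOPS pH 6.5, MgCl2, DTT, Tween20, BSA | timing = 60 min unwinding reaction at 25 °C after ATP addition | signal = Cy5 beacon fluorescence read at start and 1 h | read-out basis = % inhibition of unwinding | control set = low DMSO, high thioflavine S at 110 µM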
* = called active by the depositor; ? = inconclusive; nt = no result shown; + = active, no number; ! = not confirmed by another sample. Unless noted, how the calls were made is not given here.

SMILES | MLLE-PAM2 inh | ZTA counter | eIF4H FP inh | EBNA-1 inh | PABP polyA inh | NS3 helicase inh
CC(=O)Nc1ccc(-c2ccc3nnc(C)n3n2)cc1 | 15 | 10 | -9 | 5 | -7 | 5
CC(C)C(NS(=O)(=O)c1ccccc1)C(=O)OCC(=O)NNC(=O)c1ccccc1 (stereo not given) | 7 | nt | nt | nt | nt | nt
COc1ccc(CN2CCNC(=O)C2CC(=O)NCCc2cnccn2)cc1C (stereo not given) | 15 | nt | 14 | nt | 7 | -7
O=c1c2ccccc2nc2ccc(NCc3ccco3)nn12 | 81 | -1 | 43 | 7 | 76* | 2
CN(C(=O)c1cccc(COc2ccc(Cl)cc2Cl)c1)c1ccccc1 | -2 | -9 | -9 | -4 | 102* | -11
O=C(NCc1ccccc1)NC1(C(=O)N2CCN3CCCC3C2)CCCCC1 (stereo not given) | 10 | 5 | 6 | 2 | -1 | 23
COc1ccc(Cc2nnc(NC(=O)C3CCCO3)s2)cc1OC (stereo not given) | 45* | -6 | -7 | -4 | 0 | 3
Cc1cccc(NC(=O)CSc2nc3ccc(NC(=O)CSc4nnnn4-c4ccccc4)cc3s2)c1C | nt | 10 | 6 | 7 | -8 | 12
CC(C)(C)C(=O)Nc1ccccc1N1CCN(C(=O)c2ccc(Cl)cc2)CC1 | -5 | 12 | 86* | -8 | 1.9* | -17
c1cnc(N2CCN(Cc3ccc4c(c3)OCO4)CC2)nc1 | 2 | 2 | 51*! | -6 | 62*! | -5
[N-]=[N+]=NC[C@H](Cc1ccccc1)N1CC[C@@H](OCc2ccccc2)CCC1=O | 3 | 1 | 5 | 4 | 4 | 5
CC(C)c1ccccc1-n1c(SCc2cc(=O)oc3ccc4ccccc4c23)nnc1-c1cccnc1 | -41 | 5 | 58* | -17 | + | 18
CNc1cc(C)nc(N2CCOCC2)n1 | 3 | -6 | 92* | -5 | 39 | 3
CCN(CCCNC(=O)C1CCN(S(=O)(=O)CC)CC1)c1cccc(C)c1 | 16 | 0 | 90* | 3 | 28* | -5
O=C1c2cccc3cc([N+](=O)[O-])cc(c23)C(=O)N1/N=C/c1ccc(O)cc1O | 2 | -11 | 91* | -10 | 72* | 5
N[C@@H](Cc1ccccc1)c1nnc2sc(SCc3ccccc3)nn12 | 19 | 5 | -8 | -15 | 11 | -20
C=CC[n+]1c(-c2ccc(C)cc2)csc1Nc1ccc(NC(C)=O)cc1 | -12 | nt | -9 | nt | -10 | -1
COc1ccc(C(=O)N2CCOC2CNC(=O)C(=O)NCc2ccco2)cc1 (stereo not given) | -7 | 10 | 14 | -9 | -6 | -8
COc1ccc(-c2ccc(SCC(=O)NCc3ccco3)nn2)cc1OC | 23 | -5 | 2 | -9 | -4 | 9
CC(=O)N1CCC2(CC1)C/C(=N\NC(=S)Nc1ccccc1C)c1cc(O)ccc1O2 | 36 | -14 | 8.5* | -17 | 86 | 21
O=C(O)c1cc([N+](=O)[O-])cc2c1C=Cc1ccccc1O2 | -8 | -15 | 41 | 2 | 32 | 31
Nc1cc(Nc2ccccc2)c2nonc2c1[N+](=O)[O-] | 56* | 6 | -6 | -24 | 2 | 1
O=S(=O)(c1ccc(F)cc1)N1CC2CCCN2c2ccc(C(F)(F)F)cc21 (stereo not given) | -4 | 3 | -12 | 7 | -7 | -8
CSc1sc(-c2nnc(SCC(=O)Nc3ccc(Cl)cc3)n2C)c2c1C=CCC2 | -9 | -2 | 2 | 11 | 11 | -19
Cc1ccc(S(=O)(=O)N2CCCCC2)cc1NC(=S)NC(=O)c1ccco1 | 40* | -5 | -12 | 10 | -2 | -4
SMILES | MLLE-PAM2 inh | ZTA counter | eIF4H FP inh | EBNA-1 inh | PABP polyA inh | NS3 helicase inh
O=C(O)c1ccc(-n2cccc2/C=N\NC(=O)c2cc3cc(Br)ccc3o2)cc1 | -7 | 18 | 86* | 9 | 80* | 23
CCCOc1ccc(N2C(=O)CC(NNC(=O)c3ccc(COc4ccccc4)o3)C2=O)cc1 (stereo not given) | 12 | 6 | -9 | -1 | 62* | 16
O=C(Nc1ccccc1NC(=O)c1ccccc1F)c1ccccc1F | -1 | nt | -8 | nt | -8 | -7
O=C(O)CCc1ccc(-c2cccs2)n1CCC(=O)O | 7 | 6 | 49* | 1 | 72* | 13
CCOc1ccccc1NC(=O)CSc1nc(N)c(C#N)cc1C#N | -10 | 2 | 12 | -6 | -6 | 25
CCCOc1ccc(C2C(C(=O)c3ccc(C)o3)=C(O)C(=O)N2Cc2cccnc2)cc1 (stereo not given) | nt | -5 | -6 | -14 | 19 | 7
O=C1NN(c2cccc(Br)c2)C(=O)/C1=C/c1ccc(-c2cc([N+](=O)[O-])ccc2O)o1 | -10 | -7 | 96* | 0 | 47 | 18
CNc1nc(Nc2ccc(C(=O)OC)cc2)c2sccc2n1 | 23 | nt | nt | nt | nt | nt
Cc1sc2nc(SCC(=O)NCc3ccco3)[nH]c(=O)c2c1C | -3 | 0 | -3 | 5 | 7 | 1
O=C(O)CCN1C(=O)CC(N2C(=O)/C(=C/c3ccc(Cl)cc3)SC2=S)C1=O (stereo not given) | 33 | 5 | -10 | -14 | 20 | 15
O=C(NC(=S)Nc1ccc(S(=O)(=O)N2CCCCC2)cc1)c1cccs1 | 44* | -16 | 2 | 7 | -1 | 2
CCOC(=O)c1ccc(NC(=O)CC2Sc3ncnn3C2=O)cc1 (stereo not given) | 42* | -2 | -2 | 2 | -12 | 15
CCN1C(=O)/C(=C/c2ccc(OC)c(OC)c2)N=C1SCC(=O)NCc1ccco1 | 38* | -1 | 12 | 0 | -3 | 2
CC(=O)c1ccc(NC(=O)CSc2nnc(-c3ccco3)c(-c3ccco3)n2)cc1 | 32 | 6 | 100 | -7 | 84 | 35
CCCNC(=O)C1(C)CCCN(Cc2ccc(-n3ccnc3)cc2)C1 (stereo not given) | -5 | nt | nt | nt | nt | nt
Cc1nc(C2CC(=O)OC23CCCCC3)cs1 (stereo not given) | 14 | -11 | 2 | -9 | 0 | 6
O=C(NCc1ccc(F)cc1)c1c2c(nc3ccccc13)CCN(Cc1ccccc1)C2 | -2 | -11 | + | 7 | 56* | -11
CSc1nc(N)cc(=O)[nH]1 | 11 | 2 | 61 | -11 | + | -1
COc1ccc(CN(C(=O)CN2C(=O)NC3(CCC(C)CC3)C2=O)C(C)Cc2cccs2)cc1 (stereo not given) | -31 | -10 | nt | nt | nt | nt
Cn1ncc(N=Cc2c(O)ccc3ccccc23)c1C(=O)N1CCOCC1 | -30 | -3 | nt | 2 | nt | -4
CCCCOC(=O)C1[C@H]2C(=O)N(Cc3cccs3)C[C@]23C=C[C@H]1O3 (stereo not given in full) | 14 | 12 | -6 | 7 | -2 | 6
COc1cccc(N2C(=O)CC(Nc3ccc(N4CCOCC4)cc3)C2=O)c1 (stereo not given) | 36 | 4 | 0 | -1 | 4 | 34
COc1cccc(N2CC(O)=C(c3nc4ccccc4s3)C2=N)c1 | 8 | -12 | 4 | 4 | 6 | -6
CN(C=[N+](C)C)c1cccc2c1C(=O)c1ccccc1C2=O | 86* | -3 | ? | 6 | 23 | 0
